{"source": "ChEMBL document CHEMBL1255300", "about": "“Pharmacodynamics of the antibacterial effect and emergence of resistance to tomopenem, formerly RO4908463/CS-023, in an in vitro pharmacokinetic model of Staphylococcus aureus infection” (Antimicrob Agents Chemother, 2008)", "key": {"Staphylococcus aureus [1]": {"tested_on": "Staphylococcus aureus", "assay": "Antibacterial activity against methicillin-resistant Staphylococcus aureus 33827 infected in in vitro pharmacokinetic model assessed as time required to 99.9% killing at 1500 mg, iv every 8 hrs using 10^6 CFU/ml inoculum", "format": "functional", "in_short": "(§1)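 Single-compartment dilutional in vitro PK model, 10% Mueller-Hinton broth, 37°C, stirred, dilution 132 ml/h. […] Inoculum 10^6 CFU/ml (added 45 min pre-dose) or 10^8 CFU/ml (run overnight). Viable counts by spiral plating, beta-lactamase neutralization, detection limit 10^2 CFU/ml. At least triplicate.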"}, "Serum": {"tested_on": "Serum", "assay": "Drug level in human serum at 1400 mg", "format": "ADME, cell-free"}, "Staphylococcus aureus [2]": {"tested_on": "Staphylococcus aureus", "assay": "AUBKC (0 to 24 hrs) in methicillin-sensitive Staphylococcus aureus 5956 infected in in vitro pharmacokinetic model at 1500 mg, iv every 8 hrs using 10^6 CFU/ml inoculum", "format": "functional"}, "Staphylococcus aureus [3]": {"tested_on": "Staphylococcus aureus", "assay": "AUBKC (0 to 24 hrs) in methicillin-resistant Staphylococcus aureus 33922 infected in in vitro pharmacokinetic model at 1500 mg, iv every 8 hrs using 10^6 CFU/ml inoculum", "format": "functional", "in_short": "(§2)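 Single-compartment dilutional in vitro PK model at 37°C in 10% Mueller-Hinton broth, stirred, flow 132 ml/h. […] Inoculum 10^6 CFU/ml added 45 min before dosing, or 10^8 CFU/ml run overnight. Viable counts with β-lactamase neutralisation. AUBKC by log-linear trapezoidal rule, at least triplicate.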"}, "Staphylococcus aureus [4]": {"tested_on": "Staphylococcus aureus", "assay": "AUBKC (0 to 24 hrs) in methicillin-resistant Staphylococcus aureus 33829 infected in in vitro pharmacokinetic model at 1500 mg, iv every 8 hrs using 10^6 CFU/ml inoculum", "format": "functional", "in_short": "as §2"}, "Staphylococcus aureus [5]": {"tested_on": "Staphylococcus aureus", "assay": "AUBKC (0 to 48 hrs) in methicillin-resistant Staphylococcus aureus 33827 infected in in vitro pharmacokinetic model at 750 mg, iv every 8 hrs using 10^6 CFU/ml inoculum", "format": "functional", "in_short": "as §2"}, "Staphylococcus aureus [6]": {"tested_on": "Staphylococcus aureus", "assay": "Antibacterial activity against methicillin-resistant Staphylococcus aureus 33827 infected in in vitro pharmacokinetic model assessed as reduction in viable count at 750 mg, iv every 8 hrs measured after 36 hrs using 10^8 CFU/ml inoculum", "format": "functional", "in_short": "as §1"}, "Staphylococcus aureus [7]": {"tested_on": "Staphylococcus aureus", "assay": "Antibacterial activity against methicillin-resistant Staphylococcus aureus 33922 infected in in vitro pharmacokinetic model assessed as reduction in viable count at 750 mg, iv every 8 hrs measured after 48 hrs using 10^8 CFU/ml inoculum", "format": "functional"}, "Staphylococcus aureus [8]": {"tested_on": "Staphylococcus aureus", "assay": "Antibacterial activity against methicillin-resistant Staphylococcus aureus 33815 infected in in vitro pharmacokinetic model assessed as reduction in viable count at 750 mg, iv every 8 hrs measured after 48 hrs using 10^8 CFU/ml inoculum", "format": "functional", "in_short": "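PK model at 37°C in 10% MHB. […] A 0.5 McFarland suspension (1 ml) was added and the model run overnight to reach 10^8 CFU/ml before dosing. Counts were spiral-plated on nutrient agar with β-lactamase. Change in log CFU/ml was measured from time 0; at least triplicate.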"}, "Staphylococcus aureus [9]": {"tested_on": "Staphylococcus aureus", "assay": "AUBKC (0 to 24 hrs) in methicillin-resistant Staphylococcus aureus 33815 infected in in vitro pharmacokinetic model at 750 mg, iv every 8 hrs using 10^8 CFU/ml inoculum", "format": "functional", "in_short": "as §2"}, "Staphylococcus aureus [10]": {"tested_on": "Staphylococcus aureus", "assay": "AUBKC (0 to 48 hrs) in methicillin-resistant Staphylococcus aureus 33922 infected in in vitro pharmacokinetic model at 750 mg, iv every 8 hrs using 10^8 CFU/ml inoculum", "format": "functional", "in_short": "as §2"}, "Staphylococcus aureus [11]": {"tested_on": "Staphylococcus aureus", "assay": "Antibacterial activity against methicillin-resistant Staphylococcus aureus 33922 assessed as viable count at 2 times of MIC after 24 hrs using 10^6 CFU/ml inoculum", "format": "functional, organism-based"}, "Staphylococcus aureus [12]": {"tested_on": "Staphylococcus aureus", "assay": "Antibacterial activity against methicillin-resistant Staphylococcus aureus 33820 in in vitro pharmacokinetic model assessed as viable count at 2 times of MIC", "format": "functional", "in_short": "(§3)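 Population analysis before drug exposure (time 0). Model samples were plated on nutrient agar without drug and with tomopenem at 2×, 4× and 6× MIC (10% MHB MIC), and growth was recorded as log CFU/ml. Detection limit 2 log10.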"}, "Staphylococcus aureus [13]": {"tested_on": "Staphylococcus aureus", "assay": "Antibacterial activity against methicillin-resistant Staphylococcus aureus 33827 in in vitro pharmacokinetic model assessed as viable count at 4 times of MIC", "format": "functional", "in_short": "as §3"}, "Staphylococcus aureus [14]": {"tested_on": "Staphylococcus aureus", "assay": "Antibacterial activity against methicillin-sensitive Staphylococcus aureus 5956 infected in in vitro pharmacokinetic model assessed as reduction in viable count at 750 mg, iv every 8 hrs measured after 12 hrs using 10^6 CFU/ml inoculum", "format": "functional"}, "Staphylococcus aureus [15]": {"tested_on": "Staphylococcus aureus", "assay": "Antibacterial activity against methicillin-resistant Staphylococcus aureus 33921 infected in in vitro pharmacokinetic model assessed as reduction in viable count at 750 mg, iv every 8 hrs measured after 12 hrs using 10^6 CFU/ml inoculum", "format": "functional", "in_short": "as §1"}, "Staphylococcus aureus [16]": {"tested_on": "Staphylococcus aureus", "assay": "Antibacterial activity against methicillin-resistant Staphylococcus aureus 33820 infected in in vitro pharmacokinetic model assessed as reduction in viable count at 750 mg, iv every 8 hrs measured after 12 hrs using 10^6 CFU/ml inoculum", "format": "functional", "in_short": "(§4)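 Single-compartment dilutional in vitro PK model, 37°C, stirred, in 10% Mueller-Hinton broth. […] Inoculum 10^6 CFU/ml from a 24-h plate culture was added 45 min before dosing. Viable counts by spiral plating on nutrient agar with β-lactamase neutralization. Log change was taken from time 0; detection limit 10^2 CFU/ml; at least triplicate.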"}, "Staphylococcus aureus [17]": {"tested_on": "Staphylococcus aureus", "assay": "Antibacterial activity against methicillin-resistant Staphylococcus aureus 33815 infected in in vitro pharmacokinetic model assessed as reduction in viable count at 750 mg, iv every 8 hrs measured after 24 hrs using 10^6 CFU/ml inoculum", "format": "functional", "in_short": "as §4"}, "Staphylococcus aureus [18]": {"tested_on": "Staphylococcus aureus", "assay": "Antibacterial activity against methicillin-resistant Staphylococcus aureus 33820 assessed as viable count at 4 times of MIC after 48 hrs using 10^6 CFU/ml inoculum", "format": "functional, organism-based"}, "Staphylococcus aureus [19]": {"tested_on": "Staphylococcus aureus", "assay": "T>MIC for static effect in methicillin-resistant Staphylococcus aureus 33922 in in vitro pharmacokinetic model after 24 hrs using 10^6 CFU/ml inoculum", "format": "functional"}, "Staphylococcus aureus [20]": {"tested_on": "Staphylococcus aureus", "assay": "T>MIC for 2-log drop in count in methicillin-resistant Staphylococcus aureus 33922 in in vitro pharmacokinetic model after 24 hrs using 10^6 CFU/ml inoculum", "format": "functional"}, "Staphylococcus aureus [21]": {"tested_on": "Staphylococcus aureus", "assay": "T>MIC for 4-log drop in count in methicillin-sensitive Staphylococcus aureus 5956 in in vitro pharmacokinetic model after 24 hrs using 10^6 CFU/ml inoculum", "format": "functional", "in_short": "(§5)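 Dose-ranging: 7–13 simulated regimens per strain giving T>MIC of 0–100% (MIC from 10% MHB), at 106 or 10^8 CFU/ml as stated.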"}, "Staphylococcus aureus [22]": {"tested_on": "Staphylococcus aureus", "assay": "T>MIC for 1-log drop in count in methicillin-sensitive Staphylococcus aureus 5956 in in vitro pharmacokinetic model after 24 hrs using 10^8 CFU/ml inoculum", "format": "functional"}, "Staphylococcus aureus [23]": {"tested_on": "Staphylococcus aureus", "assay": "T>MIC for 3-log drop in count in methicillin-sensitive Staphylococcus aureus 5956 in in vitro pharmacokinetic model after 24 hrs using 10^8 CFU/ml inoculum", "format": "functional", "in_short": "as §5"}, "Staphylococcus aureus [24]": {"tested_on": "Staphylococcus aureus", "assay": "Antibacterial activity against methicillin-resistant Staphylococcus aureus 33820 infected in in vitro pharmacokinetic model assessed as reduction in viable count at 750 mg, iv every 8 hrs measured after 48 hrs using 10^6 CFU/ml inoculum", "format": "functional", "in_short": "as §4"}, "Staphylococcus aureus [25]": {"tested_on": "Staphylococcus aureus", "assay": "Antibacterial activity against methicillin-resistant Staphylococcus aureus 33820 infected in in vitro pharmacokinetic model assessed as reduction in viable count at 1500 mg, iv every 8 hrs measured after 36 hrs using 10^6 CFU/ml inoculum", "format": "functional", "in_short": "as §4"}}, "note": "Calls of active or inactive are those of the source. The calls are words filed in the database; no cut-off is given here."}
{"smiles": "C[C@@H](O)[C@H]1C(=O)N2C(C(=O)O)=C(S[C@H]3C[C@@H](C(=O)N4CC[C@H](NC(=O)CNC(=N)N)C4)N(C)C3)[C@H](C)[C@H]12", "note": "[TOMOPENEM]", "values": [{"measurement": "Time", "setting": "Staphylococcus aureus [1]", "result": 12, "unit": "h"}, {"measurement": "Drug uptake", "setting": "Serum", "result": 100, "unit": "mg/L"}, {"measurement": "AUBC", "setting": "Staphylococcus aureus [2]", "result": 22.7, "unit": "log10CFU/ml.hr"}, {"measurement": "AUBC", "setting": "Staphylococcus aureus [3]", "result": 16.9, "unit": "log10CFU/ml.hr"}, {"measurement": "AUBC", "setting": "Staphylococcus aureus [4]", "result": 30, "unit": "log10CFU/ml.hr"}, {"measurement": "AUBC", "setting": "Staphylococcus aureus [5]", "result": 44.9, "unit": "log10CFU/ml.hr"}, {"measurement": "log10CFU/ml", "setting": "Staphylococcus aureus [6]", "result": 5}, {"measurement": "log10CFU/ml", "setting": "Staphylococcus aureus [7]", "result": 5.8}, {"measurement": "log10CFU/ml", "setting": "Staphylococcus aureus [8]", "result": 5}, {"measurement": "AUBC", "setting": "Staphylococcus aureus [9]", "result": 100, "unit": "log10CFU/ml.hr"}, {"measurement": "AUBC", "setting": "Staphylococcus aureus [10]", "result": 81.5, "unit": "log10CFU/ml.hr"}, {"measurement": "Activity", "setting": "Staphylococcus aureus [11]", "result": "inactive"}, {"measurement": "log10CFU/ml", "setting": "Staphylococcus aureus [12]", "result": 2.3}, {"measurement": "log10CFU/ml", "setting": "Staphylococcus aureus [13]", "result": "<2"}, {"measurement": "log10CFU/ml", "setting": "Staphylococcus aureus [14]", "result": 4.1}, {"measurement": "log10CFU/ml", "setting": "Staphylococcus aureus [15]", "result": 3.6}, {"measurement": "log10CFU/ml", "setting": "Staphylococcus aureus [16]", "result": 3.9}, {"measurement": "log10CFU/ml", "setting": "Staphylococcus aureus [17]", "result": 4.2}, {"measurement": "Activity", "setting": "Staphylococcus aureus [18]", "result": "Active"}, {"measurement": "fT>MIC", "setting": "Staphylococcus aureus [19]", "result": 1.3, "unit": "%"}, {"measurement": "fT>MIC", "setting": "Staphylococcus aureus [20]", "result": 5.4, "unit": "%"}, {"measurement": "fT>MIC", "setting": "Staphylococcus aureus [21]", "result": 12.8, "unit": "%"}, {"measurement": "fT>MIC", "setting": "Staphylococcus aureus [22]", "result": 3.4, "unit": "%"}, {"measurement": "fT>MIC", "setting": "Staphylococcus aureus [23]", "result": 12.8, "unit": "%"}, {"measurement": "log10CFU/ml", "setting": "Staphylococcus aureus [24]", "result": 4.2}, {"measurement": "log10CFU/ml", "setting": "Staphylococcus aureus [25]", "result": 3.8}]}
